Laboratory results from ChEMBL document CHEMBL1123206, “5-(Alkylsulfonyl)salicylanilides as potential dental antiplaque agents” (J Med Chem, 1986).
≈ marks a conversion by molar mass, not a printed value. Calls of active or inactive are those of the source. No cut-off for these calls is given here.

Key:
[1] = test system: Actinomyces viscosus; test: Minimum inhibitory concentration against Actinomyces viscosus M100-2000; NE is Not Effective; type: functional, organism-based
Procedure, shortened: (§1)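 Tube dilution in trypticase soy broth, threefold dilutions from 1000 to 0.1 μg/mL. Stocks were 1 mg/100 μL in EtOH or Me₂SO. The inoculum was 50 μL of 10⁸ cfu/mL log-phase A. viscosus M100-2000, incubated aerobically at 37 °C. MIC was read visually at 24 h.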

[2] = test system: Actinomyces viscosus; test: Maximum percentage inhibition against Actinomyces viscosus 6715-13WT at a concentration of 0.1% w/v; type: functional; conditions: in the assay text read “M-100-2000” for “6715-13WT”
Procedure, shortened: (§2)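 Bovine enamel slabs (4 × 8 mm) were autoclaved in PBS pH 7.5, coated with human saliva (1 h, 37 °C), dipped in drug solution at the stated w/v for 2 min, then rinsed. They were incubated 24 h at 37 °C in 1% sucrose-supplemented medium inoculated with the plaque-forming organism. Tooth-adherent, glass-adherent and nonadherent fractions were read by OD540. Water-dipped slabs served as controls. Run in triplicate.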

[3] = test system: Actinomyces viscosus; test: Compound was tested for it's inhibitory activity against Actinomyces viscosus M100-2000; type: functional, organism-based
[4] = test system: Actinomyces viscosus; test: Minimum inhibitory concentration against Actinomyces viscosus; type: functional; procedure, shortened: as §1
[5] = test system: Streptococcus mutans; test: The compound was tested for it's inhibitory activity against Streptococcus mutans; type: functional, organism-based
[6] = test system: Streptococcus mutans; test: Maximum percentage inhibition against Streptococcus mutans at a concentration of 0.1% w/v; type: functional; procedure, shortened: as §2
[7] = Partition coefficient (logP); type: physicochemical; conditions: octanol/water
Procedure, shortened: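 log P calculated, not measured: 3.27 for salicylanilide plus π of the 4'-substituent plus π of R' (phenolic hydrophobicity substituent constants).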

[8] = test system: Actinomyces viscosus; test: Compound was tested against Actinomyces viscosus; type: functional
[9] = Partition coefficient (logD); type: physicochemical; conditions: octanol/water
Procedure, shortened: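 logD calculated at pH 7.2 as log D = log P + log[1/(1 + 10^(pH−pKa))], using the calculated log P and spectroscopic pKa.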

[10] = Dissociation constant of the compound; type: physicochemical
Procedure, shortened: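 Spectroscopic pKa in 0.01 M phosphate buffers without cosolvent, below 10⁻⁴ M. Only pH values giving >60% ionization were used. The analytical wavelength was the longest λmax at pH 12 (260–370 nm). The value is the average of triplicate determinations.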

[11] = test system: Streptococcus mutans; test: Maximum percentage inhibition against Streptococcus mutans at a concentration of 0.2% w/v; type: functional; procedure, shortened: as §2
[12] = test system: Actinomyces viscosus; test: Maximum percentage inhibition against Actinomyces viscosus M-100-2000 at a concentration of 0.2% w/v

MIC [4] [µg/mL]	logP [7]	Log 1/MIC [8]	logD [9]	pKa [10]	Structure (SMILES)	also measured
0.5 (≈ 0.964 µM)	–	–	–	–	CCCCCCCCCCCCCCS(=O)(=O)c1ccc(O)c(C(=O)Nc2ccc([N+](=O)[O-])cc2)c1	–
5 (≈ 11.4 µM)	5.2	4.94	3.2	5.2	CCCCCCS(=O)(=O)c1ccc(O)c(C(=O)Nc2ccc(Br)cc2)c1	–
0.5 (≈ 1.02 µM)	–	–	–	–	CCCCCCCCCCCCS(=O)(=O)c1ccc(O)c(C(=O)Nc2ccc([N+](=O)[O-])cc2)c1	–
0.1 (≈ 0.195 µM)	–	–	–	–	CCCCCCCCCCCCS(=O)(=O)c1ccc(O)c(C(=O)Nc2cccc(C(F)(F)F)c2)c1	–
0.5 (≈ 0.953 µM)	8.44	6.02	6.49	5.2	CCCCCCCCCCCCS(=O)(=O)c1ccc(O)c(C(=O)Nc2ccc(Br)cc2)c1	–
≥ 1000	–	–	–	–	CS(=O)(=O)c1ccc(O)c(C(=O)Nc2ccc(Br)cc2)c1	–
5 (≈ 11.6 µM)	5.22	4.94	4.18	6.2	CCCCCCS(=O)(=O)c1ccc(O)c(C(=O)Nc2ccc(C(F)(F)F)cc2)c1	–

Second part, the molecule before the results:

Structure (SMILES)	MIC [4] [µg/mL]	logP [7]	Log 1/MIC [8]	logD [9]	pKa [10]	also measured
CCCCCCCCCCCCCCS(=O)(=O)c1ccc(O)c(C(=O)Nc2cccc(C(F)(F)F)c2)c1	–	–	–	–	–	MIC [1]: inactive
CCCCCCCCCCS(=O)(=O)c1ccc(O)c(C(=O)Nc2cccc(C(F)(F)F)c2)c1	0.5 (≈ 1.03 µM)	–	–	–	–	inhibition at 0.1 % strength [2]: 83%; IC50 [3]: 680 µM; IC50 [5]: 2300 µM; inhibition at 0.1 % strength [6]: 47%
CCCCCCCCS(=O)(=O)c1ccc(O)c(C(=O)Nc2ccc([N+](=O)[O-])cc2)c1	1 (≈ 2.3 µM)	–	–	–	–	–
CCCCCCCCCCS(=O)(=O)c1ccc(O)c(C(=O)Nc2ccc([N+](=O)[O-])cc2)c1	0.5 (≈ 1.08 µM)	–	–	–	–	inhibition at 0.2 % strength [11]: 80%; IC50 [3]: 230 µM; IC50 [5]: 190 µM; inhibition at 0.2 % strength [12]: 93%
CCCCS(=O)(=O)c1ccc(O)c(C(=O)Nc2ccc(Br)cc2)c1	20 (≈ 48.5 µM)	4.12	4.31	2.48	5.2	–
CCCCCCCCCCCCS(=O)(=O)c1ccc(O)c(C(=O)Nc2ccc(OC)cc2)c1	1000 (≈ 2100 µM)	–	–	–	–	–
CCCCCCCCCCCCCCS(=O)(=O)c1ccc(O)c(C(=O)Nc2ccc(C(F)(F)F)cc2)c1	–	–	–	–	–	MIC [1]: inactive
CCCCCCCCCCCCS(=O)(=O)c1ccc(O)c(C(=O)Nc2ccc(C(F)(F)F)cc2)c1	0.05 (≈ 0.0973 µM)	8.46	7.01	7.42	6.2	–
CS(=O)(=O)c1ccc(O)c(C(=O)Nc2ccccc2)c1	≥ 1000	–	–	–	–	–
CCCCCCCCCCS(=O)(=O)c1ccc(O)c(C(=O)Nc2ccc(Br)cc2)c1	0.5 (≈ 1.01 µM)	7.36	6	5.36	5.2	–
CCCCCCCCCCCCS(=O)(=O)c1ccc(O)c(C(=O)Nc2ccc(C#N)cc2)c1	1 (≈ 2.12 µM)	–	–	–	–	–
CCCCCCCCS(=O)(=O)c1ccc(O)c(C(=O)Nc2ccc(C(F)(F)F)cc2)c1	0.5 (≈ 1.09 µM)	6.3	5.96	5.26	6.2	–
CCCCCCCCCCS(=O)(=O)c1ccc(O)c(C(=O)Nc2ccc(C(F)(F)F)cc2)c1	0.1 (≈ 0.206 µM)	7.38	6.69	6.34	6.2	inhibition at 0.2 % strength [11]: 76%; IC50 [3]: 90 µM; IC50 [5]: 1900 µM; inhibition at 0.2 % strength [12]: 95%
CCCCS(=O)(=O)c1ccc(O)c(C(=O)Nc2ccc(C(F)(F)F)cc2)c1	20 (≈ 49.8 µM)	4.14	4.31	3.1	6.2	–
O=C(Nc1ccc(Br)cc1)c1cc(Br)cc(Br)c1O [TRIBROMSALAN]	0.5 (≈ 1.11 µM)	–	–	–	–	inhibition at 0.2 % strength [11]: 46%; IC50 [3]: 880 µM; IC50 [5]: 1200 µM; inhibition at 0.2 % strength [12]: 53%
CS(=O)(=O)c1ccc(O)c(C(=O)Nc2ccc(C(F)(F)F)cc2)c1	1000 (≈ 2780 µM)	2.52	2.56	1.48	6.2	–
